Key:
GPR35 [1] = target: T1, GPR35 (Homo sapiens, UniProt Q9HC97); conditions: read-out: IC50, antagonism at GPR35; previously identified screening hits; cited from earlier work
GPR35 [2] = target: T1, GPR35; format: cell-based; conditions: 10 μM Zaprinast as agonist
In short: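 Antagonism measured against a 10 μM Zaprinast agonist challenge in U2OS cells permanently expressing HA-GPR35a and βarr2-GFP. Concentration-effect curves for agonist-mediated receptor activation were analysed by nonlinear regression and fitted to sigmoidal dose-response curves to obtain IC50.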

T1 sequence (Q9HC97 whole entry): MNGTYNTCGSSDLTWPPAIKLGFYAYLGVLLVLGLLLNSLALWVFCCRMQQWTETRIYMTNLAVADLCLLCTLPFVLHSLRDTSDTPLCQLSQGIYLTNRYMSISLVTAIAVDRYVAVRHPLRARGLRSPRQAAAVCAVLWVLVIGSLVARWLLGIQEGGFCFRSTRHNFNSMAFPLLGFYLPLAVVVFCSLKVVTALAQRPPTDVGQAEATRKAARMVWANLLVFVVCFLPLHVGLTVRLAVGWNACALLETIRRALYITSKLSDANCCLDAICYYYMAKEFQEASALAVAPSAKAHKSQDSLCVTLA

Row | Structure (SMILES) | IC50 (GPR35 [1]) | activity as GPR35 antagonist (in words) (GPR35 [2])
1 | CNC(=S)NN=Cc1c(C(=O)OC)cnn1-c1ccc(F)cc1F [Compound 13] | 160 nM | 
2 | O=C(Nc1ccc2nc(SCc3ccc(Cl)cc3)sc2c1)c1ccccc1C(=O)N1CCCCC1 [Compound 2] |  | devoid of activity
3 | O=C(Nc1ccc2nc(SCc3ccc(Cl)cc3)sc2c1)c1ccccc1C(=O)N1CCCC1 [Compound 3] |  | devoid of activity
4 | O=C(Nc1ccc2nc(SCc3ccncc3)sc2c1)c1ccccc1C(=O)N1CCOCC1 [Compound 9] |  | inactive

Reference: article PMC5335871 (Bioorganic & medicinal chemistry letters, 2016)
